These results are taken from PubChem BioAssay AID588776 (Johns Hopkins Ion Channel Center, 2011).

In general, pIC50 refers to the IC50 on a negative log10 scale, so that one unit is a factor of ten.

Each structure is given as a SMILES string. pIC50: −log10 of the molar value. The source made the active and inactive calls.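 How the source made its calls: active means peak inhibition of the KCNK3 potassium channel above 30% at some tested dose, plus a fitted dose response curve; inactive means no inhibition at any dose, or no curve could be fitted.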 A value given as a limit tells only on which side of the number the result lay.

In the experiment the target is Potassium channel subfamily K member 3 (Rattus norvegicus) (UniProt O54912). Description: off-target block of rat KCNK3 – cell-based, FluxOR thallium flux, CRC set 1, selectivity assay for KCNK9 inhibitor project, SAR follow-up (AID 588776). Conditions: KCNK3-expressing cells, FluxOR thallium flux fluorescence; for flux ratio, lower = inhibition: at 30 µM (top of the series). The method in brief:
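Material: Tetracycline-induced KCNK3-expressing CHO cells | Schedule: 90 min dye load, 20 min compound, room temperature | Measured by: Kinetic fluorescence of FluxOR thallium-sensitive dye after stimulus addition | Measure: Baseline-normalized fluorescence change, IC50 and Hill fit | Repeats: Duplicate or more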

Potassium channel subfamily K member 3 (Rattus norvegicus), sequence (O54912 whole entry, looked up): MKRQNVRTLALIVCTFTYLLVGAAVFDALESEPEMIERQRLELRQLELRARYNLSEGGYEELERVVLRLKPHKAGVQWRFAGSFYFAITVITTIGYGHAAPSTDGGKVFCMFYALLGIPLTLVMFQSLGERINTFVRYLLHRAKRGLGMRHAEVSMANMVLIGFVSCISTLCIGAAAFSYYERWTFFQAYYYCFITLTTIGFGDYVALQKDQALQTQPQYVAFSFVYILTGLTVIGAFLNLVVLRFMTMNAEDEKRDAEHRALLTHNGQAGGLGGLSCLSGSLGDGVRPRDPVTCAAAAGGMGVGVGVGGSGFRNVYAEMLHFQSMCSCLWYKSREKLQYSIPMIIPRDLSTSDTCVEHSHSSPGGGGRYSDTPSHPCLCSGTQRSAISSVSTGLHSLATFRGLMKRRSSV

`C[C@@H](C1CCCCC1)n1c(-c2ccco2)n[nH]c1=S`: the pIC50 was less than 4.52.

Regarding `CC(C1CC2CCC1C2)n1c(-c2ccncc2)n[nH]c1=S` (stereo not drawn), the “flux ratio, lower = inhibition” value is “inactive”.

With `CC(C1CC2CCC1C2)n1c(-c2ccc(N(C)C)cc2)n[nH]c1=S` (stereo not drawn), the “flux ratio, lower = inhibition” value was “inactive”.

Consider `CC(CC1CC2CCC1C2)n1c(-c2ccco2)n[nH]c1=S` (stereo not drawn), for which the pIC50 was 4.80.

With `COc1ccc(CCSc2nnc(-c3ccco3)n2C(C)C2CC3CCC2C3)cc1OC` (stereo not drawn), the pIC50 is 4.81.

For the compound `CC(C1CC2CCC1C2)n1c(SCC(=O)c2ccccc2)nnc1-c1ccco1` (stereo not drawn), the negative-log IC50 (pIC50) was 5.91.

For the compound `CC(C1CC2CCC1C2)n1c(SCC(=O)c2ccc3c(c2)OCO3)nnc1-c1ccco1` (stereo not drawn), the pIC50 was 5.31.

With `COc1cccc(C(=O)CSc2nnc(-c3ccco3)n2C(C)C2CC3CCC2C3)c1` (stereo not drawn), the negative logarithm of the IC50 (pIC50) was 4.83.

On to `C[C@H](C1CCCCC1)n1c(-c2ccco2)n[nH]c1=S`, for which the “flux ratio, lower = inhibition” value is “inactive”.

Regarding `CC(C1CC2CCC1C2)n1c(-c2cccc(N(C)C)c2)n[nH]c1=S` (stereo not drawn), the “flux ratio, lower = inhibition” value was “inactive”.

For `CC(CCC1CCCC1)n1c(-c2ccco2)n[nH]c1=S` (stereo not drawn), the pIC50 was 5.63.

Consider `CC(C1CC2CCC1C2)n1c(SCC(=O)c2ccc(Cl)c(Cl)c2)nnc1-c1ccco1` (stereo not drawn), for which the pIC50 is 5.10.

For `CC(C1C2CCC1CC2)n1c(-c2ccco2)n[nH]c1=S` (stereo not drawn), the “flux ratio, lower = inhibition” value was “inactive”.
